Series [1] in a line: Drug recovery in healthy human feces treated with [14C]GSK2251052 at 1500 mg, iv infusion for 1 hr as single dose after 0 to 120 hrs by HPLC method. Particulars: in vivo.
Series [2] can be described thus: Drug recovery in healthy human feces treated with [14C]GSK2251052 at 1500 mg, iv infusion for 1 hr as single dose after 120 hrs by HPLC method. Particulars: in vivo. It is filed as ADME, organism-based. The method, boiled down: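 Feces pooled over 0–120 h per subject by sample weight. About 1 g homogenate extracted twice with 4 volumes of acetonitrile:methanol:water:formic acid (50:25:25:1) under 20 min sonication. Extracts dried and reconstituted in water:methanol 90:10. Profiled by HPLC (Atlantis T3, ammonium acetate pH 4.5/methanol, 30°C) with fraction radiocounting and Orbitrap MS. Results given as % of dose, corrected for extraction recovery.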

A short description of series [3]: Drug recovery in healthy human urine treated with [14C]GSK2251052 at 1500 mg, iv infusion for 1 hr as single dose after 120 to 336 hrs by HPLC method. The format is ADME, organism-based. Conditions: in vivo, BLD = below limit of detection. The method, boiled down: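 Urine pooled by weight per subject over 0–120 h; 120–336 h pools from all subjects combined into one composite. Centrifuged at ~21,000g, then supernatant profiled by HPLC (Atlantis T3, ammonium acetate pH 4.5/methanol, 30°C) with radiochemical detection plus MS identification. Results are % of dose, corrected for centrifugation recovery measured by triplicate LSC.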

A short description of series [4]: Half life in healthy human plasma at 1500 mg, iv infusion for 1 hr as single dose. The format is ADME, organism-based. The procedure, abridged:
(§1)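 Healthy men got a single 1500 mg [14C] dose by 1 h i.v. infusion. K2EDTA blood was sampled up to 336 h. Radioactivity in blood and plasma was measured by LSC, with AMS for plasma below LLQ. Parent and M3 were measured by LC/MS/MS (5–10,000 ng/ml range). Noncompartmental analysis used actual times, with t1/2 = ln2/λz and Tmax observed directly, timed from infusion start.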

The nature of series [5]: Mean residence time in cynomolgus monkey at 35 mg/kg, iv administered as single infusion for 1 hr. The format is ADME, organism-based, Macaca fascicularis. Set-up: dose 35 mg/kg, route intravenous. Conditions: in vivo. The method, boiled down:
(§2)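 Male cynomolgus monkeys received 35 mg/kg as a 1 h i.v. infusion (7 mg/ml in saline, pH 5; 5 ml/kg/h), either alone or 1 h after oral gavage of 4-MP (8.75 mg/ml in water, 4 ml/kg). Plasma was sampled from 0.5 to 120 h, and parent and M3 were measured by LC/MS/MS. Noncompartmental analysis used nominal times, with t1/2 = ln2/λz.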

Series [6] can be described thus: Cmax in healthy human plasma at 1500 mg, iv infusion for 1 hr as single dose. It is filed as ADME, organism-based. Further details: dose 1500 mg, route intravenous. The method, boiled down: (§3)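 Six fasted healthy men received 1500 mg [14C]GSK2251052 as a 1-h constant-rate i.v. infusion. K2EDTA plasma was sampled from predose to 72 h, with profiling samples added at 96, 144 and 336 h. Parent and M3 were measured by validated LC/MS/MS after methanol/formic acid precipitation with stable-label internal standards (range 5–10,000 ng/ml). Noncompartmental analysis used actual times, linear-up/log-down trapezoids and CL = dose/AUC(0-∞).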

Series [7] can be described thus: Tmax in cynomolgus monkey at 35 mg/kg, iv administered as single infusion for 1 hr followed single oral dose of 35 mg/kg 4-MP. The format is ADME, organism-based, Macaca fascicularis. Particulars: in vivo. The procedure, abridged: as §2
The nature of series [8]: AUC (0 to t) in healthy human plasma at 1500 mg, iv infusion for 1 hr as single dose. The format is ADME, organism-based. The method, boiled down:
as §3

A short description of series [9]: AUC (0 to infinity) in cynomolgus monkey at 35 mg/kg, iv administered as single infusion for 1 hr. Particulars: plasma. It is filed as ADME, organism-based, Macaca fascicularis. Further details: time infinity, dose 35 mg/kg, route intravenous. The procedure, abridged:
(§4)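 Male cynomolgus monkeys given a 1-h i.v. infusion at 35 mg/kg (7 mg/ml in saline, pH 5, 5 ml/kg/h). Where 4-MP was used, it was given by oral gavage 1 h before infusion (8.75 mg/ml in water, 4 ml/kg). K2EDTA plasma was sampled from 0.5 to 120 h after infusion start. Parent and M3 were measured by LC/MS/MS after protein precipitation (range 100–200,000 ng/ml). Noncompartmental analysis used nominal times.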

A further series deals with Liver cytosol. Briefly: Drug metabolism in human liver cytosol assessed as (S)-3-(3-(aminomethyl)-1-hydroxy-1,3-dihydrobenzo[c][1,2]oxaborol-7-yloxy)propanoicacid formation at 50 to 500 uM after 3 hrs by spectrophotometry in presence of NAD+ and ADH inhibitor 4-MP. The format is ADME.
Series [10] in a line: Clearance in healthy human plasma at 1500 mg, iv infusion for 1 hr as single dose. It is filed as ADME, organism-based. The procedure, abridged: as §3
Series [11] in a line: Half life in cynomolgus monkey at 35 mg/kg, iv administered as single infusion for 1 hr. Particulars: in vivo. The format is ADME, organism-based, Macaca fascicularis. Further details: dose 35 mg/kg, route intravenous. The procedure, abridged:
as §2

The nature of series [12]: Drug metabolism in human liver cytosol assessed as ADH-mediated (S)-3-(3-(aminomethyl)-1-hydroxy-1,3-dihydrobenzo[c][1,2]oxaborol-7-yloxy)propanoicacid formation at 50 to 500 uM by spectrophotometry in presence of NAD+. The format is ADME. Conditions: TDE = time-dependent effect.
Series [13] in a line: Cmax in cynomolgus monkey at 35 mg/kg, iv administered as single infusion for 1 hr. The format is ADME, organism-based, Macaca fascicularis. Set-up: dose 35 mg/kg, route intravenous. Particulars: in vivo. The method, boiled down: as §4
Series [14] can be described thus: Volume of distribution at steady state in cynomolgus monkey at 35 mg/kg, iv administered as single infusion for 1 hr. It is filed as ADME, organism-based, Macaca fascicularis. Further details: dose 35 mg/kg, route intravenous. Particulars: in vivo, read-out: Vdss. The procedure, abridged:
(§5)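 Cynomolgus monkeys got a 1-h IV infusion at 35 mg/kg (7 mg/ml in saline, pH 5), either alone or 1 h after oral gavage of 4-methylpyrazole (8.75 mg/ml in water, 4 ml/kg). Plasma (K2EDTA) was sampled to 120 h and assayed by protein precipitation and LC/MS/MS (range 100–200,000 ng/ml). Vss (CL × MRT) was derived by noncompartmental analysis on nominal times; values are for males.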

Series [15] can be described thus: Half life in cynomolgus monkey at 35 mg/kg, iv administered as single infusion for 1 hr followed single oral dose of 35 mg/kg 4-MP. The format is ADME, organism-based, Macaca fascicularis. Particulars: in vivo. The procedure, abridged: as §2
Series [16] can be described thus: AUC (0 to infinity) in cynomolgus monkey at 35 mg/kg, iv administered as single infusion for 1 hr followed single oral dose of 35 mg/kg 4-MP. It is filed as ADME, organism-based, Macaca fascicularis. Particulars: plasma. The procedure, abridged: as §4
Series [17] can be described thus: Clearance in cynomolgus monkey at 35 mg/kg, iv administered as single infusion for 1 hr. Particulars: in vivo. Set-up: dose 35 mg/kg, route intravenous. The format is ADME, organism-based, Macaca fascicularis. The method, boiled down:
as §4

Series [18] can be described thus: Drug metabolism assessed as purified ADH (unknown origin)-mediated (S)-3-(3-(aminomethyl)-1-hydroxy-1,3-dihydrobenzo[c][1,2]oxaborol-7-yloxy)propanoicacid formation at 50 to 500 uM by spectrophotometry in presence of NAD+. The format is ADME. Particulars: human, TDE = time-dependent effect.
Series [19] in a line: Mean residence time in cynomolgus monkey at 35 mg/kg, iv administered as single infusion for 1 hr followed single oral dose of 35 mg/kg 4-MP. The format is ADME, organism-based, Macaca fascicularis. Conditions: in vivo. The procedure, abridged:
as §2

Series [20] can be described thus: Tmax in cynomolgus monkey at 35 mg/kg, iv administered as single infusion for 1 hr. It is filed as ADME, organism-based, Macaca fascicularis. Set-up: dose 35 mg/kg, route intravenous. Particulars: in vivo. The method, boiled down:
as §2

Series [21] can be described thus: Clearance in cynomolgus monkey at 35 mg/kg, iv administered as single infusion for 1 hr followed single oral dose of 35 mg/kg 4-MP. It is filed as ADME, organism-based, Macaca fascicularis. Particulars: in vivo. The method, boiled down:
as §4

Series [22] can be described thus: Volume of distribution at steady state in healthy human plasma at 1500 mg, iv infusion for 1 hr as single dose. Particulars: read-out: Vdss. The format is ADME, organism-based. The procedure, abridged:
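Healthy males got 1500 mg by 1-h IV infusion. Plasma (K2EDTA) was sampled to 72 h, plus 96, 144 and 336 h. Parent was measured by a validated LC/MS/MS method after methanol/formic acid precipitation with a stable-isotope internal standard (range 5–10,000 ng/ml). Vss = CL × MRT from noncompartmental analysis.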

Series [23] can be described thus: Tmax in healthy human plasma at 1500 mg, iv infusion for 1 hr as single dose. It is filed as ADME, organism-based. The procedure, abridged: as §1
Series [24] in a line: Volume of distribution at steady state in cynomolgus monkey at 35 mg/kg, iv administered as single infusion for 1 hr followed single oral dose of 35 mg/kg 4-MP. The format is ADME, organism-based, Macaca fascicularis. Conditions: in vivo, read-out: Vdss. The procedure, abridged:
as §5

Series [25] can be described thus: Cmax in cynomolgus monkey at 35 mg/kg, iv administered as single infusion for 1 hr followed single oral dose of 35 mg/kg 4-MP. The format is ADME, organism-based, Macaca fascicularis. Conditions: in vivo. The procedure, abridged:
as §4

Series [26] can be described thus: AUC (0 to infinity) in healthy human plasma at 1500 mg, iv infusion for 1 hr as single dose. It is filed as ADME, organism-based. Set-up: dose 1500 mg, route intravenous, time infinity. The procedure, abridged: as §3

By half-life is commonly meant the time needed for the level to fall by half in the phase considered. Broadly, the MRT is a mean duration of stay, worked out from the concentration-time curve. Broadly, the Cmax is the peak of the concentration-time curve. As a reminder, the Tmax is the time at which the peak concentration occurs. Broadly, the AUC(0-t) is exposure summed from dosing to a finite time, without extrapolation to infinity. The term AUC(0-inf) denotes the area under the concentration-time curve extrapolated to infinity.

In the case of `NCC(O)c1cccc(OCCC(=O)O)c1O` (configuration not stated), the values for the Drug recovery in series [1], in series [2] and in [3] were 1.4%, 1.4% and “BLD”, respectively.

On to `Cl.NC[C@H]1OB(O)c2c(OCCCO)cccc21`, for which the half-life in [4] is 11.6 h; in [11], 5.4 h; in [15] it was 9.2 h. In addition, the MRT was 4.9 h in [5] and 11 h in series [19]. The Cmax in [6] is 24600 ng/mL; in series [13], 46000 ng/mL; in [25], 68600 ng/mL. In addition, the figures for the Tmax in [7], in series [20] and in series [23] were 0.92 h, 0.92 h and 0.917 h, respectively. In [8], this compound had an exposure AUC(0-t) at 1 h of 72300 ng·h/mL. Further, the AUC(0-inf) in series [9] is 60700 ng·h/mL; in [16], 161000 ng·h/mL; in series [26], 72500 ng·h/mL. Also, the Drug metabolism result in the series with Liver cytosol is reported as “metabolite_not_detected”; in [12], “tde”; in [18], “tde”. The clearance is 345 mL/min in series [10], 10 mL/min/kg in series [17] and 3.67 mL/min/kg in series [21]. Also, the figures for the Vd in [14], in series [22] and in [24] were 3.04 L/kg, 197 L and 2.53 L/kg, respectively.

These data come from ChEMBL document CHEMBL3526029, “Disposition and metabolism of GSK2251052 in humans: a novel boron-containing antibiotic” (Drug Metab Dispos, 2013).
